According to ChEMBL document CHEMBL5678818, “Discovery of potent SOS1 inhibitors that block RAS activation via disruption of the RAS-SOS1 interaction” (Proc Natl Acad Sci U S A, 2019):
Activity calls are given as the source filed them. No cut-off for these calls is given here.

Tests used:
[1] = molecular target: T1, Son of sevenless homolog 1 (Homo sapiens) (UniProt Q07889); assay: Binding affinity to N-terminal His10-tagged wild-type recombinant human SOS1 catalytic domain (564 to 1049 residues) expressed in Escherichia coli at 200 uM by STD-NMR analysis
T1 sequence (whole entry): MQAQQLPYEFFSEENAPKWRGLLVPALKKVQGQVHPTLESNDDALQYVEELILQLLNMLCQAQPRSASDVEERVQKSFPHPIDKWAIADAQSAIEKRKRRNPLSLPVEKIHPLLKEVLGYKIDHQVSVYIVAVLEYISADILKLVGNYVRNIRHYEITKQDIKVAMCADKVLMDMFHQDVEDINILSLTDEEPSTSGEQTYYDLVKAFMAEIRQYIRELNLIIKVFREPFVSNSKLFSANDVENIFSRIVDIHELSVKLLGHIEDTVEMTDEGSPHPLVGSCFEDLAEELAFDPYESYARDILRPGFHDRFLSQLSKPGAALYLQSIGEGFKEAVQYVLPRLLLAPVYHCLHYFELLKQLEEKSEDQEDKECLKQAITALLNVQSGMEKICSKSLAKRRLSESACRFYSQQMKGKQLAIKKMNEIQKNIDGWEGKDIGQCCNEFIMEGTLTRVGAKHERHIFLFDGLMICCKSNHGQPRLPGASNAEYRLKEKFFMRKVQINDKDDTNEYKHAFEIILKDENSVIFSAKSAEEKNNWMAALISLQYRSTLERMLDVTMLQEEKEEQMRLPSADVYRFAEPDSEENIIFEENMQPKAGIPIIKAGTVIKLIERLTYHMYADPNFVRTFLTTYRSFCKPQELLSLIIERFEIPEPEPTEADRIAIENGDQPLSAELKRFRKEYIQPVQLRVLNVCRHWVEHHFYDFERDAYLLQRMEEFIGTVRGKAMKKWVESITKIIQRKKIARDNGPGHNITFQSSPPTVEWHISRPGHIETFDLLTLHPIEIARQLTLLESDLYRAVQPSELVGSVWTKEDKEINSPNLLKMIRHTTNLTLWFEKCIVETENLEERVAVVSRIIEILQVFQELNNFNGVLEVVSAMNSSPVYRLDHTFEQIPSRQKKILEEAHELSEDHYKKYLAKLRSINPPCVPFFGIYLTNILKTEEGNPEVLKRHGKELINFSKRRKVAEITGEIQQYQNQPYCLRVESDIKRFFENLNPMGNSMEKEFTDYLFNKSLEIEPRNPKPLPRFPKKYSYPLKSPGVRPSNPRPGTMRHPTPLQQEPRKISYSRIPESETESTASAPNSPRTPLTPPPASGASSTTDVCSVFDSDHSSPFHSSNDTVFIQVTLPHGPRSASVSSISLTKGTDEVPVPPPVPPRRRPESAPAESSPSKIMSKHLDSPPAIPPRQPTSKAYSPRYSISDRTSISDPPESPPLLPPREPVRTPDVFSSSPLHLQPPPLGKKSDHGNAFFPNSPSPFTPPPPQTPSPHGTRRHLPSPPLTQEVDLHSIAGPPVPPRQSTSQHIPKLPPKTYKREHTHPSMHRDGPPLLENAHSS

[2] = test system: GTPase KRas (Homo sapiens), P01116 [G12C]; assay: Binding affinity to N-terminal GST-tagged recombinant human KRAS G12C mutant (1 to 169 residues) expressed in Escherichia coli at 200 uM by STD-NMR analysis
Homo sapiens [3] = species on record: Homo sapiens; assay: Stabilization of N-terminal His10-tagged recombinant human KRAS G12C/C118S mutant (1 to 169 residues) expressed in Escherichia coli/Series S C1 sensor chip-immobilized biotinylated N-terminal His10-tagged wild-type recombinant human SOS1 catalytic domain (564 to 1049 residues) expressed in Escherichia coli at 100 to 500 uM measured for 360 secs by SPR analysis; details: dose 100-500 µM, time 360.0 sec
Method in brief: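 SOS1cat is immobilized on the chip, and 250 nM KRASG12C_C118S is flowed over with or without test compound. Compound alone at 100, 250 and 500 µM is also injected to gauge unspecific binding to SOS1cat. Buffer injection serves as the blank.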

Homo sapiens [4] = species on record: Homo sapiens; assay: Stabilization of N-terminal His10-tagged 15N-labeled recombinant human KRAS G12C/C118S mutant (1 to 169 residues) expressed in Escherichia coli/N-terminal His10-tagged wild-type recombinant human SOS1 catalytic domain (564 to 1049 residues) expressed in Escherichia coli at 1 mM incubated for 30 mins by 2D-NMR analysis
[5] = test system: SOS1-KRAS (Homo sapiens), Q07889+P01116 [G12C]; assay: Binding affinity to N-terminal GST-tagged recombinant human KRAS G12C mutant (1 to 169 residues) expressed in Escherichia coli/N-terminal His10-tagged wild-type recombinant human SOS1 catalytic domain (564 to 1049 residues) expressed in Escherichia coli at 200 uM by STD-NMR analysis
Homo sapiens [6] = species on record: Homo sapiens; assay: Stabilization of N-terminal His10-tagged recombinant human KRAS G12C/C118S mutant (1 to 169 residues) expressed in Escherichia coli/N-terminal His10-tagged wild-type recombinant human SOS1 catalytic domain (564 to 1049 residues) expressed in Escherichia coli by HTRF analysis
Method in brief: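 HTRF equilibrium-binding read-out of KRASG12C_C118S with SOS1cat, detected by fluorescently labelled antibodies including a terbium donor. Signal normalized with DMSO control as 100% and no-SOS1cat wells as 0%. Data are mean ± SD, n = 4.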

[7] = molecular target: Son of sevenless homolog 2 (Homo sapiens, UniProt Q07890); assay: (§1) Inhibition of N-terminal His10-tagged wild-type recombinant human SOS2 catalytic domain (564 to 1043 residues) expressed in Escherichia coli assessed as reduction in KRAS G12C mutant activation preincubated for 10 mins with KRAS followed by SOS2 addition measured after 30 mins in presence of EDA-GTP-DY-647P1 by HTRF analysis
Calu-1 = assay: Antiproliferative activity against human Calu-1 cells assessed as inhibition of cell viability incubated for 72 hrs by Cell Titer Glo assay; assay type: functional, cell-based; details: Calu-1, 72 h
[8] = molecular target: T2, Son of sevenless homolog 1 (Homo sapiens, UniProt Q07889); assay: as §1, with “human SOS1” for “human SOS2”, “to 1049” for “to 1043”, “for 2” for “for 10”, “by SOS1” for “by SOS2”, “after 20” for “after 30”
[9] = molecular target: T3, Guanine nucleotide exchange factor DBS (Homo sapiens, UniProt O15068); assay: Inhibition of human DBS assessed as reduction in CDC42 activation preincubated for 1 min with CDC42 followed by DBS addition measured after 20 mins in presence of EDA-GTP-DY-647P1 by HTRF analysis
T3 sequence (O15068 whole entry): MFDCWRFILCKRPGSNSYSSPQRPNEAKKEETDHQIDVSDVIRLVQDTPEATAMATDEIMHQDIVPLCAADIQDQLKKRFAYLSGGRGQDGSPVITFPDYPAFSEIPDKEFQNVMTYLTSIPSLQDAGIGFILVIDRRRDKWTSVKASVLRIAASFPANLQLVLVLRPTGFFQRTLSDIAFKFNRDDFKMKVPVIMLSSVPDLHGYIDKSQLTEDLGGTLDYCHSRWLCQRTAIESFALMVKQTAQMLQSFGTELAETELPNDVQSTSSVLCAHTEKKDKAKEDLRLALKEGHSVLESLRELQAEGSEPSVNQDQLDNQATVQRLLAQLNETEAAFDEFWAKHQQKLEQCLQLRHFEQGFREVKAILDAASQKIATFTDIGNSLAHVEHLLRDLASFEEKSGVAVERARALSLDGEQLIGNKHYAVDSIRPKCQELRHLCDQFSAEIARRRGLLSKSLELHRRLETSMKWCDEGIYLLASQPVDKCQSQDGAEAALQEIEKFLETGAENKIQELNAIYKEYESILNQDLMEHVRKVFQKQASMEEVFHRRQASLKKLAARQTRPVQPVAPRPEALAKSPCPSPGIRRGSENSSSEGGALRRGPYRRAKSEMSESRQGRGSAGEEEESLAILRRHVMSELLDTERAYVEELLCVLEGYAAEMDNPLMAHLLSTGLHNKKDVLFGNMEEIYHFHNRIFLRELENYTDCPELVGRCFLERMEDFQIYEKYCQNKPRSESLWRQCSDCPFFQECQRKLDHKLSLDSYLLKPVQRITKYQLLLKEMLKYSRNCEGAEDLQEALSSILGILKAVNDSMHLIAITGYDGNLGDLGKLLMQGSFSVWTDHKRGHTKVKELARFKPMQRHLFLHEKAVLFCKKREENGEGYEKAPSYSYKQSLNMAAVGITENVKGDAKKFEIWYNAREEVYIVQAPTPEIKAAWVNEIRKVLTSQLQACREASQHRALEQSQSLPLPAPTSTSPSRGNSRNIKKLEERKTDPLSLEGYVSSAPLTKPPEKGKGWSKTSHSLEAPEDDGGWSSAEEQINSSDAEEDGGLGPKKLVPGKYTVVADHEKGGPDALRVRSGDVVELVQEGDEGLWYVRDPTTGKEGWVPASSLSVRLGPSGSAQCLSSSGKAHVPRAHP

[10] = molecular target: T4, Son of sevenless homolog 1 (Homo sapiens, UniProt Q07889); assay: Inhibition of SOS1 in human HeLa cells assessed as reduction in RAS activation pretreated for 30 mins followed by EGF stimulation for 3 mins by G-LISA analysis; assay type: cell-based
T4 sequence (Q07889 whole entry): T1 sequence (whole entry)

[11] = molecular target: Epidermal growth factor receptor (Homo sapiens, UniProt P00533); assay: Inhibition of human EGFR using biotin-aminohexyl-AEEEEYFELVAKKK as substrate preincubated for 15 mins followed by substrate/ATP addition measured after 20 mins by FRET assay
[12] = molecular target: T4, Son of sevenless homolog 1; assay: Inhibition of SOS1 in human Calu-1 cells assessed as reduction in RAS activation pretreated for 30 mins followed by EGF stimulation for 3 mins by G-LISA analysis; assay type: cell-based
[13] = molecular target: T4, Son of sevenless homolog 1; assay: Inhibition of SOS1 in human K562 cells assessed as reduction in pERK level incubated for 60 mins by HTRF analysis; assay type: cell-based
[14] = molecular target: T4, Son of sevenless homolog 1; assay: Inhibition of SOS1 in human Calu-1 cells assessed as reduction in pERK level incubated for 24 hrs by HTRF analysis; assay type: cell-based
SOS1-KRAS = SOS1-KRAS (Homo sapiens, UniProt Q07889); assay: Inhibition of N-terminal GST-tagged recombinant human KRAS G12C mutant (1 to 169 residues) expressed in Escherichia coli/N-terminal His10-tagged wild-type recombinant human SOS1 catalytic domain (564 to 1049 residues) expressed in Escherichia coli protein-protein interaction preincubated for 2 mins with KRAS followed by SOS1 addition measured after 60 mins in presence of anti-6His-XL665 by HTRF analysis
[15] = molecular target: T2, Son of sevenless homolog 1; assay: as §1, with “SOS1” for “SOS2”, “1049” for “1043”
[16] = molecular target: T4, Son of sevenless homolog 1; assay: Inhibition of SOS1 in human MOLM-13 cells assessed as reduction in pERK level incubated for 60 mins by HTRF analysis; assay type: cell-based
GTPase KRas/RAF1 = GTPase KRas/RAF1 (Homo sapiens, UniProt P01116+P04049); assay: Inhibition of N-terminal His10-tagged wild-type recombinant human KRAS (1 to 169 residues) expressed in Escherichia coli/N-terminal GST-tagged recombinant human CRAF RBD (51 to 131 residues) expressed in Escherichia coli protein-protein interaction preincubated for 30 mins with KRAS followed by CRAF RBD addition measured after 60 mins in presence of anti-6His-XL665/GTP by HTRF analysis
[17] = molecular target: T4, Son of sevenless homolog 1; assay: Inhibition of N-terminal His10-tagged wild-type recombinant human SOS1 catalytic domain (564 to 1049 residues) expressed in Escherichia coli assessed as reduction in wild-type KRAS activation preincubated for 10 mins with KRAS followed by SOS1 addition measured after 30 mins in presence of EDA-GTP-DY-647P1 by HTRF analysis
GTPase KRas = GTPase KRas (Homo sapiens, UniProt P01116, G12C); assay: Inhibition of N-terminal GST-tagged recombinant human KRAS G12C mutant (1 to 169 residues) expressed in Escherichia coli assessed as reduction in intrinsic GTP exchange preincubated for 10 mins with KRAS followed by SOS1 addition measured after 30 mins in presence of EDA-GTP-DY-647P1 by HTRF analysis

NCc1nn(-c2ccccc2)c2c1CCC2
Activity [1]: inactive
Activity [2]: inactive
Activity (Homo sapiens [3]): Active
Activity (Homo sapiens [4]): Active
Activity [5]: Active
Activity (Homo sapiens [6]): Active

COc1cc2nc(C)nc(NC(C)c3ccc(-c4cnc5n4CCC5)s3)c2cc1OC (stereo unspecified)
IC50 [7]: > 20 µM
IC50 (Calu-1): 870 nM
IC50 [8]: 650 nM
IC50 [9]: > 20 µM
IC50 [10]: 5.34 µM
IC50 [11]: > 20 µM
IC50 [12]: 2000 nM
IC50 [13]: 1160 nM
IC50 [14]: 4.46 µM
IC50 (SOS1-KRAS): 400 nM
IC50 [15]: 930 nM
IC50 [16]: 450 nM
IC50 (GTPase KRas/RAF1): > 20 µM
IC50 [17]: 550 nM
IC50 (GTPase KRas): > 20 µM
